Results on one compound are retold here after ChEMBL document CHEMBL3588850, “Multivalent Amino Sugars to Recognize Different TAR RNA Conformations” (Medchemcomm, 2014).

pIC50: −log10 of the molar value.

The test system of experiment [1] is Nucleic Acid. In words: Binding affinity to HIV1 TAR RNA bulgeless tetraloop mutant assessed as association constant at pH 6.8 by ethidium bromide displacement assay based Scatchard analysis method. The note with it: Human immunodeficiency virus 1. In kind it is nucleic-acid assay. An outline of the steps:
(§1)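 Synthetic 2′-ACE-protected TAR RNA, deprotected, heated 98 °C 5 min, then ice-cooled 15 min. TAR RNA at 200 nM/strand with ethidium bromide 5 μM in 100 mM KCl, 10 mM SC, 0.5 mM EDTA, pH 6.8. Ligand added stepwise, ≤4% v/v. Excitation 545 nm, emission 580–660 nm, intensity at 610 nm normalized. IC50 from sigmoidal fit of fraction EtBr displaced vs log ligand; association constants from Scatchard analysis.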

In experiment [2] the target is Nucleic Acid. Put plainly: Binding affinity to HIV1 TAR RNA tetraloop mutant at pH 6.8 by ethidium bromide displacement assay. In kind it is nucleic-acid assay, Human immunodeficiency virus 1. An outline of the steps:
as §1

For experiment [3], the system named is Human immunodeficiency virus 1. In words: Induction of thermal stability changes in wild type HIV1 TAR RNA assessed as change in melting temperature using 1 molar equivalents of compound pre-incubated for 4 hrs at pH 6.8 at 4 degC before test by UV thermal denaturation assay.
In experiment [4] the test system is Human immunodeficiency virus 1. Put plainly: Induction of thermal stability changes in HIV1 TAR RNA tetraloop mutant assessed as change in melting temperature using 2 molar equivalents of compound pre-incubated for 4 hrs at pH 6.8 at 4 degC before test by UV thermal denaturation assay. An outline of the steps: (§2)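 TAR RNA mutants at 1 μM/strand mixed with 1 or 2 molar equivalents of ligand in 100 mM KCl, 10 mM SC, 0.5 mM EDTA, pH 6.8, then held 4 h at 4 °C. Absorbance at 260 nm in 1 cm cuvettes, 15–100 °C, heating 0.3 °C/min. Tm taken from first-derivative plots and compared with the no-ligand sample.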

For experiment [5], the system named is Human immunodeficiency virus 1. Put plainly: Induction of thermal stability changes in HIV1 TAR RNA bulgeless tetraloop mutant assessed as change in melting temperature using 1 molar equivalents of compound pre-incubated for 4 hrs at pH 6.8 at 4 degC before test by UV thermal denaturation assay. An outline of the steps: as §2
Experiment [6] has as its system Human immunodeficiency virus 1. In words: Induction of thermal stability changes in wild type HIV1 TAR RNA assessed as change in melting temperature using 2 molar equivalents of compound pre-incubated for 4 hrs at pH 6.8 at 4 degC before test by UV thermal denaturation assay.
Experiment [7] deals with Human immunodeficiency virus 1. In words: Induction of thermal stability changes in HIV1 TAR RNA U3 bulge mutant assessed as change in melting temperature using 1 molar equivalents of compound pre-incubated for 4 hrs at pH 6.8 at 4 degC before test by UV thermal denaturation assay. An outline of the steps: as §2
The test system of experiment [8] is Nucleic Acid. In words: Binding affinity to HIV1 TAR RNA bulgeless mutant assessed as association constant at pH 6.8 by ethidium bromide displacement assay based Scatchard analysis method. The experiment is classed as nucleic-acid assay. The note with it: Human immunodeficiency virus 1. The procedure, abridged:
as §1

Experiment [9] concerns the target Nucleic Acid. In words: Binding affinity to HIV1 TAR RNA bulgeless mutant at pH 6.8 by ethidium bromide displacement assay. In kind it is nucleic-acid assay, Human immunodeficiency virus 1. An outline of the steps:
as §1

The target of experiment [10] is Nucleic Acid. In words: Binding affinity to wild type HIV1 TAR RNA at pH 6.8 by ethidium bromide displacement assay. In kind it is nucleic-acid assay, Human immunodeficiency virus 1. The procedure, abridged:
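TAR RNA (200 nM/strand) and EtBr (5 μM) in 100 mM KCl, 10 mM SC, 0.5 mM EDTA, pH 6.8, titrated with ligand aliquots (at most 4% v/v). Fluorescence excited at 545 nm and read at 610 nm. IC50 is the ligand concentration that displaces 50% of EtBr, taken from a sigmoidal fit of fraction displaced versus log ligand concentration.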

Experiment [11] relates to Human immunodeficiency virus 1. Put plainly: Induction of thermal stability changes in HIV1 TAR RNA tetraloop mutant assessed as change in melting temperature using 1 molar equivalents of compound pre-incubated for 4 hrs at pH 6.8 at 4 degC before test by UV thermal denaturation assay. An outline of the steps:
as §2

Experiment [12] has as its system Human immunodeficiency virus 1. Put plainly: Induction of thermal stability changes in HIV1 TAR RNA U3 bulge mutant assessed as change in melting temperature using 2 molar equivalents of compound pre-incubated for 4 hrs at pH 6.8 at 4 degC before test by UV thermal denaturation assay. An outline of the steps: as §2
In experiment [13] the test system is Human immunodeficiency virus 1. Put plainly: Induction of thermal stability changes in HIV1 TAR RNA bulgeless mutant assessed as change in melting temperature using 1 molar equivalents of compound pre-incubated for 4 hrs at pH 6.8 at 4 degC before test by UV thermal denaturation assay. The procedure, abridged: as §2
Experiment [14] addresses Nucleic Acid. In words: Binding affinity to HIV1 TAR RNA bulgeless tetraloop mutant at pH 6.8 by ethidium bromide displacement assay. In kind it is nucleic-acid assay, Human immunodeficiency virus 1. An outline of the steps:
as §1

As to `NC[C@@H]1O[C@H](O[C@H]2[C@@H](O)[C@H](O[C@@H]3[C@@H](O)[C@H](N)C[C@H](N)[C@H]3O[C@H]3O[C@H](CN)[C@@H](O)[C@H](O)[C@H]3N)O[C@@H]2CO)[C@H](N)[C@@H](O)[C@@H]1O` [FRAMYCETIN], the results for the K in the experiment on Nucleic Acid [1] and in the experiment with Nucleic Acid [8] were 1.6 ×10⁷ /M and 3 ×10⁷ /M, respectively. Moreover, the pIC50 on Nucleic Acid [2] is 6.16; on Nucleic Acid [9], 6.82; at Nucleic Acid [10], 6.42; on Nucleic Acid [14] it was 6.72. Also, the ΔTm in experiment [3] worked out at 0.2 °C; in [4], 1 °C; in experiment [5] it was 0 °C; in experiment [6], 0.5 °C; in [7] it was 0 °C; in experiment [11], 1 °C. Moreover, the ΔTm in experiment [12] and in [13] was 1 °C throughout.

Broadly, the pIC50 is −log10 of the IC50, conventionally taken in molar units. A low value points to a large IC50. One may read the ΔTm as the change in melting temperature against a reference sample.
